This passage reports IC50 results from ChEMBL document CHEMBL1131249, “Antimalarial cyclic peroxy ketals” (J Med Chem, 1998).

In general, IC50 refers to the concentration needed to halve the response being measured. A lower IC50 goes with inhibition by little substance.

For the assay, the system named is Plasmodium falciparum. The assay is described as follows: In vitro antimalarial activity against Plasmodium falciparum. The assay is classed as functional, organism-based. In short, it runs like this:
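Method follows earlier published work. Each compound tested in quadruplicate. IC50 derived from fitted concentration–response curves. Artemisinin run as a concurrent control, with n = 20 for the control.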
Take `COC1(c2ccc(S(C)(=O)=O)cc2)C=CC2(CCCCCC2)OO1` (configuration not stated): it took 31 nM to reach half-maximal inhibition (IC50).

For `COc1ccc(C2(OC)C=CC3(CCC3)OO2)cc1` (configuration not stated), the IC50 came out at 160 nM.

Compound `COC1(c2ccc(S(C)(=O)=O)cc2)C=CC2(CCCCC2)OO1` (configuration not stated) registered an IC50 of 56 nM.

`COC1(c2ccc(OC(F)(F)F)cc2)C=CC2(CCCCCC2)OO1` (configuration not stated) displayed an IC50 of 61 nM.

`COC1(c2ccccc2)C=CC2(CCCCCC2)OO1` (configuration not stated) gave a 50% inhibitory concentration (IC50) of 220 nM.

`COC1(c2ccc(F)cc2)C=CC2(CCCCCC2)OO1` (configuration not stated) registered an IC50 of 85 nM. Against the preceding compound, the IC50 is about 2.6-fold lower.

Turning to `CCc1ccc(C2(OC)C=CC3(CCCCCC3)OO2)cc1` (configuration not stated), the half-maximal inhibitory concentration (IC50) is 180 nM.

Compound `COC1(c2ccccc2)C=CC2(CCCC2)OO1` (configuration not stated) returned a half-maximal inhibitory concentration (IC50) of 190 nM.

`COC1(c2ccc([N+](=O)[O-])cc2)C=CC2(CCCCC2)OO1` (configuration not stated): it took 46 nM to reach half-maximal inhibition (IC50).

`COc1ccc(C2(OC)C=CC3(CCCCCC3)OO2)cc1` (configuration not stated) displayed an IC50 of 210 nM.

Take `COC1(c2ccc(SC)cc2)C=CC2(CCCCC2)OO1` (configuration not stated): half-maximal inhibition (IC50) required 160 nM.

As for `COC1(c2ccccc2)C=CC2(CCCCC2)OO1` (configuration not stated), it took 280 nM to reach half-maximal inhibition (IC50).

`CC(C)OC1(c2ccc(Cl)cc2)C=CC2(CCCCCC2)OO1` (configuration not stated) showed an IC50 of 1100 nM.

Regarding `COC1(c2ccc(Cl)cc2)C=CC2(CCCCC2)OO1` (configuration not stated), the IC50 stood at 100 nM. Against the preceding compound, the IC50 is about 11-fold lower.

`CC1(C)C=CC(O)(c2ccccc2)OO1` (configuration not stated) registered an IC50 above 2500 nM.

Compound `COC1(c2ccc(Cl)cc2)C=CC2(CCCCCC2)OO1` (configuration not stated) returned an IC50 of 58 nM.

`COC1(c2ccc(SC)cc2)C=CC2(CCCCCC2)OO1` (configuration not stated) gave a half-inhibitory concentration (IC50) of 78 nM.

`COC1(c2ccc(F)cc2)C=CC2(CCCCC2)OO1` (configuration not stated) yielded an IC50 of 200 nM.

As for `COc1ccc(C2(OC)C=CC3(CCCCC3)OO2)cc1` (configuration not stated), the half-inhibitory concentration (IC50) came to 180 nM.

Turning to `COc1cc(C2(OC)C=CC3(CCCCCC3)OO2)cc(OC)c1OC` (configuration not stated), the IC50 is 120 nM.

`COC1(c2ccccc2)C=CC(C)(C)OO1` (configuration not stated) showed an IC50 of 1100 nM.

On to `C[C@@H]1CC[C@H]2[C@@H](C)C(=O)O[C@@H]3O[C@@]4(C)CC[C@@H]1[C@]32OO4` [ARTEMISININ], for which the IC50 amounted to 8.4 nM.
